Rows were chosen to be rich in hits. Some 4.6% of all compounds tested hit in one or more screens of this group.
APP 5'UTR act: activates APP 5'UTR luciferase reporter; SH-SY5Y APP 5'UTR luciferase reporter, luminescence; zero percent = DMSO vehicle wells; activation, % at 2 µM; 190,000 tested, 1% active;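 active = activation above a set limit, based on mean plus 3 SD of controls, cut at about 140% in these data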
Wee1 stabilizer: human Wee1 degradation inhibition, primary screen. P30291. HeLa Luc-Wee1K328M stability, luciferase luminescence; 100% = proteasome inhibitor MG132 effect. reporter increase, % at 5 µM. 220,000 tested, 1.2% active;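 active = activation above the mean of all tested compounds plus 3 SD, set per screening run, cut at about 8.8% in these data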;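 also: cells exposed to compound for 20 h before luminescence read; 0% = DMSO alone and 100% = MG132 at 30 µM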
Target sequence (P30291 whole entry K328M): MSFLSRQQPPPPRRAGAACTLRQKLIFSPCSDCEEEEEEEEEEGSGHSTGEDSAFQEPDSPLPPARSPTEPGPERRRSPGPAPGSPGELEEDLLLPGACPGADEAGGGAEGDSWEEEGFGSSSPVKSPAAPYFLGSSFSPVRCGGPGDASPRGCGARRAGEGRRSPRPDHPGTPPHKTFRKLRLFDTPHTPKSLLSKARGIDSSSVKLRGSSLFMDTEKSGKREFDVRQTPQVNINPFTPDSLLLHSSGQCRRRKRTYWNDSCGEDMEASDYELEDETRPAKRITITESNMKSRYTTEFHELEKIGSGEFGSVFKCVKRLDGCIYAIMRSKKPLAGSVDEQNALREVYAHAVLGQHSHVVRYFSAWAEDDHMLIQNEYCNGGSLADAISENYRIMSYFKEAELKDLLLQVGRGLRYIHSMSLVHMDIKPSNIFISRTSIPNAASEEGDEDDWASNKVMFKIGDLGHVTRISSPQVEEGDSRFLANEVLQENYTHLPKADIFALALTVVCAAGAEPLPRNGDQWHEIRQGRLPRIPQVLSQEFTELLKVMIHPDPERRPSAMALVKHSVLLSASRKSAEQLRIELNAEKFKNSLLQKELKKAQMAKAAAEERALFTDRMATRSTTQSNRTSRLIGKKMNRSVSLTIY
Mdm2 ligase inh: Mdm2 E3 ligase (human) inhibition; 210,000 tested, 0.11% active; Q00987; cell-based MDM2 ubiquitination luciferase reporter, 2 h; 0 = plate control, 100 = twice control, blank-subtracted; AID 1230; signal enhancement, % at 5 µM;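 active = signal enhancement of 30% or more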;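 also: luminescence tracks abundance of the self-degrading MDM2-luciferase fusion protein; higher signal means inhibition of MDM2 E3 ligase activity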
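Test system: mammalian cells stably expressing self-ubiquitinating, self-degrading MDM2 E3–luciferase fusion; Amount: 2000 cells in each well; Medium: DMEM; Schedule: 4 h settle plus 2 h compound, 37 °C; Technique: SteadyLite luciferase luminescence after 15 min room-temperature reagent incubation; Benchmarks: plate control and blank wells.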
p97 inhibitor: human p97 ATPase inhibition. P55072. recombinant p97 ATPase, Kinase-Glo ATP luminescence, 3 h. inhibition, % at 8 µM. 220,000 tested, 0.42% active; in the data active = inhibition above about 15%;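 also: 0% = DMSO vehicle and 100% = wells lacking enzyme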
STAT1 activator: increases IFN-gamma driven STAT1 reporter signal; NIH 3T3 STAT1-luciferase reporter, luminescence; 100% = IFN-gamma alone, no compound; activation (% of control), % at 5.5 µM; 200,000 tested, 2.6% active; AID 932;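 active = activation above the screen-wide mean activation plus 3 SD, cut at about 130% in these data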;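 also: raw ratio to IFN-gamma control signal so 100% means no change and 0% no light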
NF-kB expr up: raises NF-kB expression in human neuronal cells. 190,000 tested, 1.6% active. fold change at 12.5 µM. NF-kB reporter expression; stronger effect = higher value. AID 1239; in the data active = fold change above about 3.3
* = called active by the depositor; x = no result shown.

SMILES	APP 5'UTR act	Wee1 stabilizer	Mdm2 ligase inh	p97 inhibitor	STAT1 activator	NF-kB expr up
CC(=O)c1cnc(Nc2ccccc2)s1	11	-3	-84	-1	107	1.4
CC1(C(=O)OCC(=O)Nc2cccc(S(=O)(=O)NC3=NCCCCC3)c2)CC1(Cl)Cl (stereo not drawn)	8	8	6	-1	101	0.97
COc1ccc2[nH]c3c(N4CCc5ccccc5C4)ncnc3c2c1	x	9.7*	-16	0	x	x
COc1ccc2[nH]c(=O)c(CNc3ccccc3)cc2c1	43	2	-14	8	129*	1.2
CC(=O)Nc1cccc(Oc2ccc(-c3noc(C)n3)cc2)c1	89	4	-19	-5	138*	2.6
NNC(=O)CNC(c1ccccc1)c1cc(Br)ccc1NC(=O)CCN1CCOCC1 (stereo not drawn)	-7	2	-4	19*	96	0.99
COc1ccccc1CC(=O)NNS(=O)(=O)c1ccc([N+](=O)[O-])cc1	11	2	1	5	102	1.1
O=C(NCC1CCCO1)c1ccc2nc(N3CCCCC3)sc2c1 (stereo not drawn)	48	6	-32	5	130*	2.3
Cc1ccc(C(=O)OCC(=O)Nc2c(Cl)cc(S(N)(=O)=O)cc2Cl)o1	x	-1	-19	6	x	x
Nc1nc(Nc2ccccc2F)nc(N2CCOCC2)c1[N+](=O)[O-]	x	8.9*	-91	4	x	x
O=C(Cn1cnc2ccccc2c1=O)c1ccc2c(c1)OCCO2	151*	6	-36	4	137*	3.6*
O=C(Nc1nc(-c2cccc([N+](=O)[O-])c2)cs1)c1cccc([N+](=O)[O-])c1C(=O)O	1	-3	-9	7	116	1.2
COc1ccccc1-c1cc(C(=O)N/N=C/c2cccs2)c2ccccc2n1	-13	10*	-6	8	100	1.1
CCCNC(=S)Nc1ccc(F)cc1F	x	2	-5	6	x	x
Fc1ccc(Nc2ccc3ccccc3n2)c(F)c1	200*	0	-54	-8	58	11*
O=C1C(c2ccnc3ccccc23)=C(O)c2ccccc21	183*	3	-74	-5	94	3
CC(=O)c1sc(NC(=O)c2cccnc2Cl)nc1C	-16	0	-1	7	116	1.5
CC(C)c1nnc(NC(=O)CCCC(=O)O)s1	4	-2	-6	-2	90	0.94
O=C1CS/C(=N\N=C\c2ccccc2Cl)N1CC1CC1	x	5	-14	-3	x	x
CC1CCC/C(=N\NC(=S)Nc2ccccc2)C1 (stereo not drawn)	126	-2	8	4	106	0.94
COc1cccc(C(=O)Nc2nc(C)cs2)c1	164*	0	-5	-2	148*	3.7*
COc1ccc2c(c1)CCc1c(C(=O)NCc3cccnc3)noc1-2	24	0	-22	0	112	1.4
CCOc1ccc(NC(=O)c2nccnc2CO)cc1	61	3	-4	-5	144*	3.2
N/N=C(\c1ccccc1)C12CN3CN(CN(C3)C1)C2	-19	1	-18	5	105	1
O=C1c2ccccc2C(=O)C1c1nccc2ccccc12	100	10*	-73	3	123	3.6*
COc1ccc(NC(=O)c2cc(C(C)C)on2)cc1OC	25	1	-5	2	117	1.5
CCCOc1ccc(C(=O)Nc2ccccc2[N+](=O)[O-])cc1	114	-1	x	-3	140*	x
Cc1ncsc1C(=O)N1N=C2/C(=C/c3ccc(N4CCOCC4)cc3)CCCC2C1c1ccc(N2CCOCC2)cc1 (stereo not drawn)	2	9.0*	-24	1	103	0.96
c1ccc2c(c1)CC/C2=N/Nc1nc2ccccc2[nH]1	180*	5	-25	1	137*	3.4*

Screens: PubChem BioAssay, several laboratories
